# Measured values: ChEMBL document CHEMBL3259701, “Siderophore receptor-mediated uptake of lactivicin analogues in gram-negative bacteria” (J Med Chem, 2014)
# What was measured:
# Pseudomonas aeruginosa [1] = assay: Ratio of MIC for Pseudomonas aeruginosa PAO1 harboring siderophore receptor piuA and pirA double mutant to MIC for wild type Pseudomonas aeruginosa PAO1 in medium containing aztreonam and low-Fe by CLSI broth microdilution method; type: functional
# Pseudomonas aeruginosa [2] = assay: Antibacterial activity against Pseudomonas aeruginosa PAO1 harboring siderophore receptor fpvA mutant in medium containing aztreonam and low-Fe by CLSI broth microdilution method; type: functional
# Escherichia coli [3] = assay: Antibacterial activity against Escherichia coli DH5alpha expressing beta-lactamase NDM-1 by CLSI broth microdilution method; type: functional; details: DH5[alpha]
# Pseudomonas aeruginosa [4] = assay: Ratio of MIC for Pseudomonas aeruginosa PAO1 harboring siderophore receptor piuA and pfeA double mutant to MIC for wild type Pseudomonas aeruginosa PAO1 in medium containing low-Fe by CLSI broth microdilution method; type: functional
# Outline: (§1)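 CLSI broth microdilution MICs in a modified Mueller-Hinton broth depleted of iron to mimic low in vivo iron. Tested against wild-type PAO1 and isogenic siderophore receptor knockout strains. Reported as the knockout-strain MIC divided by the PAO1 MIC in the same iron-depleted medium.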
# Pseudomonas aeruginosa [5] = assay: Antibacterial activity against Pseudomonas aeruginosa PAO1 harboring siderophore receptor pirA mutant in medium containing aztreonam and low-Fe by CLSI broth microdilution method; type: functional
# Pseudomonas aeruginosa [6] = assay: Antibacterial activity against Pseudomonas aeruginosa PAO1 by CLSI broth microdilution method; type: functional
# Pseudomonas aeruginosa [7] = assay: Ratio of MIC for Pseudomonas aeruginosa PAO1 harboring siderophore receptor piuA and fptA double mutant to MIC for wild type Pseudomonas aeruginosa PAO1 in medium containing low-Fe by CLSI broth microdilution method; type: functional; outline: as §1
# [8] = Displacement of fluorescent Bocillin FL from Pseudomonas aeruginosa PBP2
# Pseudomonas aeruginosa [9] = assay: Ratio of MIC for Pseudomonas aeruginosa PAO1 harboring siderophore receptor fpvA mutant to MIC for wild type Pseudomonas aeruginosa PAO1 in medium containing aztreonam and low-Fe by CLSI broth microdilution method; type: functional
# Pseudomonas aeruginosa [10] = assay: Antibacterial activity against Pseudomonas aeruginosa PAO1 harboring siderophore receptor piuA and fptA double mutant in medium containing aztreonam and low-Fe by CLSI broth microdilution method; type: functional
# Pseudomonas aeruginosa [11] = assay: Ratio of MIC for Pseudomonas aeruginosa PAO1 harboring siderophore receptor pfeA mutant to MIC for wild type Pseudomonas aeruginosa PAO1 in Mueller-Hinton broth medium by CLSI broth microdilution method; type: functional
# Outline: (§2)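 Receptor-deficient PAO1 strain MIC divided by parent PAO1 MIC. Both MICs were obtained by CLSI broth microdilution in standard Mueller Hinton broth. A shift greater than 4× was taken to indicate that the deleted receptor(s) take part in drug uptake.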
# Pseudomonas aeruginosa [12] = assay: Ratio of MIC for Pseudomonas aeruginosa PAO1 harboring siderophore receptor fptA mutant to MIC for wild type Pseudomonas aeruginosa PAO1 in Mueller-Hinton broth medium by CLSI broth microdilution method; type: functional; outline: as §2
# Pseudomonas aeruginosa [13] = assay: Ratio of MIC for Pseudomonas aeruginosa PAO1 harboring siderophore receptor piuA and fpvA double mutant to MIC for wild type Pseudomonas aeruginosa PAO1 in medium containing aztreonam and low-Fe by CLSI broth microdilution method; type: functional
# Pseudomonas aeruginosa [14] = assay: Ratio of MIC for Pseudomonas aeruginosa PAO1 harboring siderophore receptor piuA and pirA double mutant to MIC for wild type Pseudomonas aeruginosa PAO1 in medium containing low-Fe by CLSI broth microdilution method; type: functional; outline: as §1
# Pseudomonas aeruginosa [15] = assay: Antibacterial activity against Pseudomonas aeruginosa PAO1 harboring siderophore receptor piuA and fpvA double mutant in Mueller-Hinton broth medium by CLSI broth microdilution method; type: functional
# Outline: (§3)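 MIC by CLSI broth microdilution in standard Mueller Hinton broth. Tested against wild-type P. aeruginosa PAO1 and an isogenic panel lacking one or more siderophore receptors.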
# Escherichia coli [16] = assay: Antibacterial activity against Escherichia coli DH5alpha expressing beta-lactamase CTX-M-15 by CLSI broth microdilution method; type: functional; details: DH5[alpha]
# Klebsiella pneumoniae = assay: Antibacterial activity against Klebsiella pneumoniae KP-3700 by CLSI broth microdilution method; type: functional
# Pseudomonas aeruginosa [17] = assay: Ratio of MIC for Pseudomonas aeruginosa PAO1 harboring siderophore receptor pfeA mutant to MIC for wild type Pseudomonas aeruginosa PAO1 in medium containing low-Fe by CLSI broth microdilution method; type: functional
# Outline: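 Ratio of strain MIC to PAO1 MIC. Both MICs were obtained by CLSI broth microdilution in iron-depleted modified Mueller Hinton broth. A shift greater than 4× versus the parent was read as the deleted receptor(s) taking part in uptake.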
# Pseudomonas aeruginosa [18] = assay: Ratio of MIC for Pseudomonas aeruginosa PAO1 harboring siderophore receptor piuA and fptA double mutant to MIC for wild type Pseudomonas aeruginosa PAO1 in medium containing aztreonam and low-Fe by CLSI broth microdilution method; type: functional
# Pseudomonas aeruginosa [19] = assay: Antibacterial activity against Pseudomonas aeruginosa PAO1 harboring siderophore receptor piuA and pfeA double mutant in medium containing aztreonam and low-Fe by CLSI broth microdilution method; type: functional
# Pseudomonas aeruginosa [20] = assay: Ratio of MIC for Pseudomonas aeruginosa PAO1 harboring siderophore receptor piuA and fpvA double mutant in MHB medium to MIC for Pseudomonas aeruginosa PAO1 harboring siderophore receptor piuA and fpvA double mutant in medium containing low-Fe by CLSI broth microdilution method; type: functional
# Pseudomonas aeruginosa [21] = assay: Antibacterial activity against Pseudomonas aeruginosa PAO1 in medium containing low-Fe by CLSI broth microdilution method; type: functional
# Outline: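 MIC by CLSI broth microdilution in a modified Mueller Hinton broth depleted of iron to mimic the low-iron in vivo environment. Tested against PAO1 and isogenic strains lacking one or more siderophore receptors.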
# Pseudomonas aeruginosa [22] = assay: Antibacterial activity against Pseudomonas aeruginosa PAO1 harboring siderophore receptor pirA mutant in Mueller-Hinton broth medium by CLSI broth microdilution method; type: functional; outline: as §3
# Pseudomonas aeruginosa [23] = assay: Antibacterial activity against Pseudomonas aeruginosa PAO1 harboring siderophore receptor fptA mutant in medium containing aztreonam and low-Fe by CLSI broth microdilution method; type: functional
# Pseudomonas aeruginosa [24] = assay: Ratio of MIC for Pseudomonas aeruginosa PAO1 harboring siderophore receptor piuA mutant to MIC for wild type Pseudomonas aeruginosa PAO1 in medium containing aztreonam and low-Fe by CLSI broth microdilution method; type: functional
# Escherichia coli [25] = assay: Antibacterial activity against Escherichia coli DH5alpha harboring pUCP26 empty vector by CLSI broth microdilution method; type: functional; details: DH5[alpha]
# Pseudomonas aeruginosa [26] = assay: Ratio of MIC for Pseudomonas aeruginosa PAO1 harboring siderophore receptor piuA and fpvA double mutant to MIC for wild type Pseudomonas aeruginosa PAO1 in medium containing low-Fe by CLSI broth microdilution method; type: functional; outline: as §1
# Pseudomonas aeruginosa [27] = assay: Antibacterial activity against Pseudomonas aeruginosa PAO1 harboring siderophore receptor pirA and pfeA double mutant in medium containing aztreonam and low-Fe by CLSI broth microdilution method; type: functional
# Pseudomonas aeruginosa [28] = assay: Ratio of MIC for Pseudomonas aeruginosa PAO1 harboring siderophore receptor piuA and pfeA double mutant in MHB medium to MIC for Pseudomonas aeruginosa PAO1 harboring siderophore receptor piuA and pfeA double mutant in medium containing low-Fe by CLSI broth microdilution method; type: functional
# Acinetobacter baumannii = assay: Antibacterial activity against Acinetobacter baumannii AB-3167 by CLSI broth microdilution method; type: functional
# Pseudomonas aeruginosa [29] = assay: Antibacterial activity against Pseudomonas aeruginosa PAO1 harboring siderophore receptor piuA and fpvA double mutant in medium containing aztreonam and low-Fe by CLSI broth microdilution method; type: functional
# Pseudomonas aeruginosa [30] = assay: Ratio of MIC for Pseudomonas aeruginosa PAO1 harboring siderophore receptor fptA mutant in MHB medium to MIC for Pseudomonas aeruginosa PAO1 harboring siderophore receptor fptA mutant in medium containing low-Fe by CLSI broth microdilution method; type: functional
# Escherichia coli [31] = assay: Antibacterial activity against Escherichia coli EC-28 by CLSI broth microdilution method; type: functional
smiles,measurement,setting,value
CC(C)(O/N=C(\C(=O)N[C@H]1CON(C2(C(=O)O)C[C@H](N3C(=O)c4cc(O)c(O)cc4C3=O)C(=O)O2)C1=O)c1csc(N)n1)C(=O)O (stereo partly drawn),Ratio,Pseudomonas aeruginosa [1],1
same,MIC,Pseudomonas aeruginosa [2],2 µg/mL
same,MIC,Escherichia coli [3],0.03 µg/mL
same,Ratio,Pseudomonas aeruginosa [4],>=4
same,MIC,Pseudomonas aeruginosa [5],4 µg/mL
same,MIC,Pseudomonas aeruginosa [6],0.5 µg/mL
same,Ratio,Pseudomonas aeruginosa [7],>=16
same,IC50,[8],3.7 µM
same,Ratio,Pseudomonas aeruginosa [9],0.5
same,MIC,Pseudomonas aeruginosa [10],4 µg/mL
same,Ratio,Pseudomonas aeruginosa [11],1
same,Ratio,Pseudomonas aeruginosa [12],8
same,Ratio,Pseudomonas aeruginosa [13],1
same,Ratio,Pseudomonas aeruginosa [14],>=8
same,MIC,Pseudomonas aeruginosa [15],16 µg/mL
same,MIC,Escherichia coli [16],0.015 µg/mL
same,MIC,Klebsiella pneumoniae,0.5 µg/mL
same,Ratio,Pseudomonas aeruginosa [17],1
same,Ratio,Pseudomonas aeruginosa [18],1
same,MIC,Pseudomonas aeruginosa [19],4 µg/mL
same,Ratio,Pseudomonas aeruginosa [20],64
same,MIC,Pseudomonas aeruginosa [21],≤ 0.03 µg/mL
same,MIC,Pseudomonas aeruginosa [22],0.5 µg/mL
same,MIC,Pseudomonas aeruginosa [23],4 µg/mL
same,Ratio,Pseudomonas aeruginosa [24],1
same,MIC,Escherichia coli [25],0.03 µg/mL
same,Ratio,Pseudomonas aeruginosa [26],>=8
same,MIC,Pseudomonas aeruginosa [27],4 µg/mL
same,Ratio,Pseudomonas aeruginosa [28],64
same,MIC,Acinetobacter baumannii,0.06 µg/mL
same,MIC,Pseudomonas aeruginosa [29],4 µg/mL
same,Ratio,Pseudomonas aeruginosa [30],64
same,MIC,Escherichia coli [31],0.25 µg/mL
